Bioassay records: PubChem, Broad Institute
Rows were chosen to be rich in hits. Some 2.1% of all compounds tested hit in one or more screens of this group.
Xi reactivation: reactivates the inactive X chromosome in mouse fibroblasts | XiGFP mouse fibroblasts, % GFP-positive cells imaging, 3 d; cells co-treated with 5-aza-dC sensitizer; scaled so ellipticine positive control = 100% | activation, % at 7.58 µM | actives 0.055% (n = 360,000);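 active means mean normalized replicate activation at least 10% and every replicate at or above 10%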;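 further: 0% = median of on-plate neutral control wells and 100% = ellipticine 6 µM median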
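Assay system – SV40-immortalized XiGFP fibroblast cells, line 68-5-11 · Buffer or medium – DMEM supplemented with 5-aza-dC as sensitizing agent · Dosing – one concentration, pinned · Benchmarks – positive control ellipticine, 6 µM final · Times – 3 days compound exposure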
MLL AF4-AF9 inh: blocks AF4 peptide binding to human AF9. actives 0.47% (n = 350,000). AlphaScreen, biotin-AF4 peptide binding to FLAG-AF9. P42568. inhibition, % at 10 µM;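 active means every replicate reaching a set inhibition limit, whatever the replicate mean, cut at about 25% in these data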;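 further: 0% = plate neutral control median and 100% = total signal loss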
Target sequence (P42568 whole entry, looked up): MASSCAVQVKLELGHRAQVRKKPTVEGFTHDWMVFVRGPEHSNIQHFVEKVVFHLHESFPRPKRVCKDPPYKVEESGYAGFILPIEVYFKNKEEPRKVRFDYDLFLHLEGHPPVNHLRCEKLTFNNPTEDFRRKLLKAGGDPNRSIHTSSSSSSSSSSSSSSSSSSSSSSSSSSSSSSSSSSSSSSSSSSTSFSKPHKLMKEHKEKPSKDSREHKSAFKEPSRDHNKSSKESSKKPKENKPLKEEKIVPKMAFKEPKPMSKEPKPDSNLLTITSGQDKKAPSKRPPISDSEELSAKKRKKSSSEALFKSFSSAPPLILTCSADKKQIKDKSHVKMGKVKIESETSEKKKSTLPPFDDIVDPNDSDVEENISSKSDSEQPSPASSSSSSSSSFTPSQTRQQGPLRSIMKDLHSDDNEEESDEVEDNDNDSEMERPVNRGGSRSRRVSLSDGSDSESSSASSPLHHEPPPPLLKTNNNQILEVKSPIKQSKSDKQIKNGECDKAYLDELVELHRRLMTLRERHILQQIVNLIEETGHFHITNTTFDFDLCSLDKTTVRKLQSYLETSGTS
PGC1a acetyl inh: modulators of PGC1a acetylation. U2OS PGC1a acetylation, AlphaScreen anti-acetyl-lysine; with virally co-expressed GCN5 acetyltransferase. inhibition, % at 15.6 µM. actives 0.17% (n = 350,000);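 active means every replicate shows inhibition of at least 40%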;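 further: 0% = neutral control wells and 100% = positive control wells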
PAX8 reporter: PAX8 transcriptional activity inhibition; RMG-I TPO-luciferase reporter, SteadyGlo, 24 h; inhibition, % at 12.6 µM; actives 1.2% (n = 360,000); AID 652154;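 active means mean replicate inhibition at least 60% with every replicate also reaching 60%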;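 further: luciferase light reporting Pax8 driven TPO promoter activity; plate controls were median of neutral control wells for no effect and mitoxantrone controls for full effect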
EWS-Fli inh: inhibitors of EWS/Fli oncoprotein transcriptional activity; A673 NR0B1-luciferase reporter, viability-normalised; inhibition, % at 12.6 µM; actives 0.67% (n = 350,000);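 active means mean inhibition of at least 50% after viability correction, with every replicate also passing that limit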;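 further: firefly luciferase signal divided by Alamar Blue viability fluorescence both relative to DMSO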
GSIS activator: primary screen for activators of insulin secretion dependent on glucose, INS-1E cells, GLuc reporter luminescence; INS-1E GLuc reporter insulin secretion, 2-3 h; activation, % at 16.6 µM; actives 0.61% (n = 370,000); AID 743287;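 active means lowest replicate activation of at least 40%, so every replicate reaches that level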;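 further: 0% = median of neutral control wells and 100% = median of IBMX positive control wells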
* = called active by the depositor; . = not tested or not shown; ! = not active in a repeat.

SMILES | Xi reactivation | MLL AF4-AF9 inh | PGC1a acetyl inh | PAX8 reporter | EWS-Fli inh | GSIS activator
CO[C@H]1CN(C)C(=O)c2cc(NC(=O)C3CCOCC3)ccc2OC[C@H](C)N(Cc2nccs2)C[C@@H]1C | 0 | -2 | -4 | -7 | -4 | 12
Cc1nn(C(C)(C)C)c(C)c1/C=N/OC(=O)Nc1ccc(Cl)cc1 | 0 | . | -7 | 79* | 87* | 5
O=C(N[C@H]1CC[C@@H](CCn2cc(Cc3ccccc3)nn2)O[C@@H]1CO)c1cnccn1 | 0 | -3 | 4 | 7 | 2 | 0
Cc1ccc(CNC(=O)c2ccc3nc4[nH]c5ccccc5c4nc3c2)cc1 | 0 | . | . | 2 | . | 61*
O=C(C[C@H]1CC[C@H](NC(=O)C2CCOCC2)[C@@H](CO)O1)Nc1ccc(-c2ccccc2)cc1 | 1 | 0 | -3 | 8 | -8 | 4
Cc1nnc2ccc(N3CCN(c4cccc(C(F)(F)F)c4)CC3)nn12 | 0 | 51* | -19 | 25 | 3 | .
C[C@@H]1CN([C@@H](C)CO)C(=O)c2cccc(NC(=O)CCCCCC(=O)Nc3ccccc3N)c2O[C@@H]1CN(C)C | 0 | 1 | 9 | -5 | -18 | 24
COc1ccc2nc(C)cc(NCCN3CCOCC3)c2c1 | 0 | 2 | -1 | -12 | 9 | -4
O=C(C1CCOCC1)N1[C@@H](CO)[C@@H](c2ccccc2)C12CN(Cc1cccnc1)C2 | 0 | -1 | 1 | -2 | 0 | 8
O=C(C[C@@H]1CC[C@@H]2[C@H](COC[C@@H](O)CN2C(=O)Nc2ccccc2)O1)NCc1ccncn1 | 0 | 0 | 3 | 0 | -12 | 28
C[C@@H]1CN([C@H](C)CO)C(=O)c2cc(NC(=O)Cc3cn(C)c4ccccc34)ccc2O[C@@H]1CN(C)C(=O)Nc1ccccc1 | 0 | 3 | 108* | 54 | -20 | -5
Cc1ccccc1C(=O)N1CCN(c2ccc(NC(=O)c3cccnc3)cc2)CC1 | 0 | 1 | 12 | -1 | 2 | -18
O=[N+]([O-])c1ccc(Oc2cccnc2)c([N+](=O)[O-])c1 | 0 | 1 | 9 | 64* | 1 | -6
COc1ccccc1NC(=O)N[C@H]1C=C[C@@H](CC(=O)NCc2ccc(Cl)c(Cl)c2)O[C@@H]1CO | 1 | -1 | -7 | 3 | 1 | 11
COc1ccc2c(c1)C(=NNC(=O)c1ccccn1)c1cc(OC)ccc1-2 | 0 | . | 11 | 0 | . | 146*
C/C(=N/Oc1nc(C)cc(C)n1)c1ccc(F)cc1 | . | . | 2 | . | . | 64*
COc1ccc(NC(=O)Nc2ccc3c(c2)C(=O)N([C@H](C)CO)C[C@H](C)[C@@H](CN(C)CC2CC2)OCCCC[C@@H](C)O3)cc1 | 0 | 16 | 3 | -5 | . | 6
C[C@@H]1CCCCO[C@@H](CN(C)Cc2ccc(Cl)c(Cl)c2)[C@H](C)CN([C@H](C)CO)C(=O)c2cc(NC(=O)Nc3ccccc3)ccc2O1 | 0 | 1 | -6 | 90* | 5 | -10
CC(C)(C)Nc1nc(SCc2ccccc2)nc(N2CCOCC2)n1 | . | . | -7 | 19 | . | .
CC(=O)Nc1ccc2c(c1)C(=O)N(C)[C@H]1CC[C@H](CC(=O)NCc3ccc4c(c3)OCO4)O[C@H]1CO2 | 0 | . | 3 | 3 | 2 | 8
COc1ccc2c3c(n(C)c2c1)[C@@H](CO)NCC31CN(CC2CCOCC2)C1 | 0 | 32* | 5 | . | 3 | -17
CC1CCc2sc(C(=O)Nc3nnc(SCc4ccc(F)cc4)s3)cc2C1 (centres undefined) | . | . | 94* | . | . | 9
O=C1c2ccccc2C(=O)c2c1cccc2N1CCCC1 | 0 | 40* | 5 | -7 | -30 | .
C[C@H]1CCCCO[C@@H](CN(C)Cc2ccc(C(F)(F)F)cc2)[C@@H](C)CN([C@@H](C)CO)C(=O)c2cc(NC(=O)NC3CCCCC3)ccc2O1 | 0 | -3 | 0 | 52 | -4 | -17
Cn1c(CN2CCCC2)nc2cc(NC(=O)COc3ccc(Cl)cc3)ccc21 | . | 7 | 52* | . | -3 | -7
SMILES | Xi reactivation | MLL AF4-AF9 inh | PGC1a acetyl inh | PAX8 reporter | EWS-Fli inh | GSIS activator
C[C@H](CO)N1C[C@H](C)[C@@H](CN(C)Cc2ccc(Cl)c(Cl)c2)OCCCC[C@H](C)Oc2ccc(NS(=O)(=O)c3ccc(Cl)cc3)cc2C1=O | 1 | -1 | -16 | 101* | 8 | 17
O=C(c1cccnc1)N1C[C@H]2[C@@H](c3ccccc31)[C@H](CO)N2CC1CCCCC1 | 0 | 2 | -7 | 6 | -2 | 9
C[C@H]1CN([C@@H](C)CO)S(=O)(=O)c2ccc(-c3ccc(C(=O)N(C)C)cc3)cc2O[C@@H]1CN(C)C(=O)C1CCC1 | 0 | -2 | 2 | -4 | 4 | 8
CCOC(=O)c1sc2ncn(/N=C/c3cccnc3)c(=O)c2c1C | . | . | 12 | . | . | 52*
COc1ccc(CCN2C(=O)CN(Cc3ccccc3)CC2=O)cc1OC | 0 | 2 | . | -8 | -3 | .
COc1ccc(S(=O)(=O)N2CCCCN3[C@H](C2)[C@@H](c2ccc(C#CC(C)C)cc2)[C@@H]3CO)cc1 | 0 | -9 | -8 | 91* | 11 | 6
CC=Cc1ccc2n(c1=O)C[C@H]1[C@H](CO)[C@@H](C(=O)NCC3CC3)N(C(=O)C3CCOCC3)[C@@H]21 (mixture of isomers) | 0 | 1 | . | -7 | -5 | -1
CCCC(=O)N1CC2(CN(S(C)(=O)=O)C2)c2c([nH]c3cc(OC)ccc23)[C@@H]1CO | 0 | 1 | -6 | . | 27 | 17
COc1cc(CNCCO)cc(Cl)c1OCc1ccc(Cl)cc1Cl | 0 | 14 | -33 | 25 | 6 | 42*
CCCC(=O)NC1=C(Cl)C(=O)c2ccccc2C1=O | 4 | 2 | . | 103* | 27 | .
COc1cc2c(cc1OC)C(c1cccc(Br)c1)NC(=O)C2 (centres undefined) | 0 | 1 | -10 | -12 | 10 | 12
COCCNc1nc(NC(C)C)nc2ccsc12 | 0 | 2 | . | -19 | -1 | 82*
COCC(=O)Nc1ccc2c(c1)C(=O)N(C)[C@@H]1CC[C@H](CC(=O)NCc3ccccc3Cl)O[C@@H]1CO2 | 0 | . | 5 | -5 | 4 | -5
COc1ccc2c3c(n(C)c2c1)[C@H](CO)N(C(=O)CN1CCOCC1)CC31CN(C(=O)C2CC2)C1 | 0 | 4 | 6 | . | -9 | 26
O=C(C[C@@H]1CC[C@H](NC(=O)c2ccccn2)[C@@H](CO)O1)NCc1cccc(F)c1 | -1 | 1 | 9 | -2 | -5 | 1
C=CCN1Cc2ccccc2[C@H]2OC(c3ccc(OCCCO)cc3)=N[C@@]2(CC=C)C1=O | . | 4 | . | 24 | 11 | .
